Laboratory results published in publication PMC2141641 (The Journal of Cell Biology, 1997).

Legend:
[1] = tested on: Bovine adrenal capillary endothelial cells (BCECs); experiment: Endothelial cell migration assay, BCECs; type: cell-based; conditions: TSP-1 2 nM; fusion protein preincubated 2 h at 4°C; migration 4 h at 37°C
Outline: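 Bovine adrenal capillary cells (DME, 10% donor calf serum, 1% endothelial mitogen; passage 15) were starved overnight in DME/0.1% BSA. 3 × 10^4 cells/well were attached 2 h at 37°C to a gelatinized membrane in an inverted Boyden chamber, then reinverted. GST–CD36 fusion proteins were preincubated with 2 nM TSP-1, warmed to room temperature, and added to the top wells. Migration to bFGF ran 4 h at 37°C. Migrated cells/10 high-power fields counted; normalized to bFGF minus background.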

[2] = tested on: CD36–GST fusion protein FP298-439; design: species or system human; conditions: 125I–TSP-1 20 μg/ml; equal to binding in the presence of 5 mM EDTA; n = 5
Outline: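 GST–CD36 fusion protein was coated overnight at 4°C at 10 μg/ml in carbonate buffer, pH 9.8 (200–280 ng/well). Wells were washed with TBS-T and blocked with TBS-T/0.5% BSA. 125I–TSP-1 (20 μg/ml; 0.5–1 mCi/mg) in TBS-T was incubated 2 h at 22°C. Wells were washed and bound counts measured by gamma counting. 5 mM EDTA defined nonspecific binding.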

TSP-1 = conditions: ref Pearce et al., 1995; cited from earlier work

B1: FP298-439: control fusion protein unable to bind TSP-1 spanning CD36 amino acids 298–439 (protein)
chain: KAFASPVENPDNYCFCTEKIISKNCTSYGVLDISKCKEGRPVYISLPHFLYASPDVSEPIDGLNPNEEEHRTYLDIEPITGFTLQFAKRLQVNLLVKPSEKIQVLKNLKRNYIVPILWLNETGTIGDEKANMFRSQVTGKIN
modifications: left off: GST, end not stated, kept
[1]
  block of TSP-1 inhibition of bFGF-induced migration: ineffective
[2]
  TSP-1 binding to immobilized fusion protein (in words): only background binding
TSP-1
  binding of fusion protein to TSP-1: unable to bind TSP-1
